Laboratory results published in ChEMBL document CHEMBL1136045, “Synthesis, in vitro receptor binding, and in vivo evaluation of fluorescein and carbocyanine peptide-based optical contrast agents” (J Med Chem, 2002).

Experiments:
[1] = target: Somatostatin receptor; test: In vitro binding affinity of [111In]DTPA-[Y3]-octreotate to somatostatin receptor in the rat pancreatic tumor cell line, […]
Method in brief: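 Competition binding on CA20948 rat pancreatic cell membranes with the tracer [111In]-DTPA-[Y3]-octreotate and increasing concentrations of unlabeled competitor. Incubation 90 min at room temperature, then filtration and buffer washes. Filter-bound radioactivity was gamma-counted, and IC50 came from a four-parameter curve fit. Specific activity of the radiolabeled peptide was >1400 Ci/mmol.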

[2] = target: Gastrin-releasing peptide receptor (Rattus norvegicus, UniProt P52500); test: In vitro binding affinity of [111In]DTPA-[Y4]-bombesin to bombesin receptor in the rat pancreatic acinar cell line, AR42J
Gastrin-releasing peptide receptor, sequence (P52500 whole entry): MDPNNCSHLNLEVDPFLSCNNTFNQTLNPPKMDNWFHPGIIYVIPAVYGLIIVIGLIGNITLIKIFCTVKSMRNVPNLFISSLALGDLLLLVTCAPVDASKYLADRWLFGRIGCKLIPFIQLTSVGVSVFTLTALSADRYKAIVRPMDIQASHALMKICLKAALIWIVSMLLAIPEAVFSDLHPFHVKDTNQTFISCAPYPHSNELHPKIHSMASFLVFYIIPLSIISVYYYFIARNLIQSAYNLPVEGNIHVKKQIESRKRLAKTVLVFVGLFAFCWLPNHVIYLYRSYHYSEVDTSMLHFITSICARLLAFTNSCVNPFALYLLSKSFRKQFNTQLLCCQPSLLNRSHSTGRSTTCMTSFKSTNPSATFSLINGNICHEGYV
Method in brief: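 Competition binding on AR42-J rat pancreatic acinar cell membranes (~50 μg/well) with the tracer [111In]-DTPA-[P1,Y4]-bombesin and increasing concentrations of cold competitor. Buffer was 50 mM Tris-HCl pH 7.4, 5 mM MgCl2, 0.2 mg/mL BSA. Incubation 90 min at room temperature, then filtration and washing. Bound radioactivity was gamma-counted, and IC50 came from a four-parameter fit.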

| IC50 [1] | IC50 [2] | Structure (SMILES) |
| --- | --- | --- |
| 9.9 nM | – | C[C@@H](O)[C@H](NC(=O)[C@H]1CSSC[C@H](NC(=O)[C@@H](Cc2ccccc2)/N=C(/S)Nc2ccc3c(c2)C(=O)OC32c3ccc(O)cc3Oc3cc(O)ccc32)C(=O)N[C@@H](Cc2ccc(O)cc2)C(=O)N[C@H](Cc2c[nH]c3ccccc23)C(=O)N[C@@H](CCCCN)C(=O)N[C@H]([C@@H](C)O)C(=O)N1)C(=O)O |
| 187.8 nM | – | C[C@@H](O)[C@H](NC(=O)[C@H]1CSSC[C@H](NC(=O)[C@@H](Cc2ccccc2)NC(=O)C(N)CCCC/N=C(\S)Nc2ccc3c(c2)C(=O)OC32c3ccc(O)cc3Oc3cc(O)ccc32)C(=O)N[C@@H](Cc2ccc(O)cc2)C(=O)N[C@H](Cc2c[nH]c3ccccc23)C(=O)N[C@@H](CCCCN)C(=O)N[C@H]([C@@H](C)O)C(=O)N1)C(=O)O (stereo not given in full) |
| 6.4 nM | – | C[C@@H](O)[C@H](NC(=O)[C@H]1CSSC[C@H](NC(=O)[C@@H](Cc2ccccc2)NC(=O)C(CCCCN)/N=C(\S)Nc2ccc3c(c2)C(=O)OC32c3ccc(O)cc3Oc3cc(O)ccc32)C(=O)N[C@@H](Cc2ccc(O)cc2)C(=O)N[C@H](Cc2c[nH]c3ccccc23)C(=O)N[C@@H](CCCCN)C(=O)N[C@H]([C@@H](C)O)C(=O)N1)C(=O)O (stereo not given in full) |
| 10.3 nM | – | C[C@@H](O)[C@H](NC(=O)[C@H]1CSSC[C@H](NC(=O)[C@@H](Cc2ccccc2)NC(=O)C(CCCC/N=C(\S)Nc2ccc3c(c2)C(=O)OC32c3ccc(O)cc3Oc3cc(O)ccc32)NC(=O)CN(CCN(CCN(CC(=O)O)CC(=O)O)CC(=O)O)CC(=O)O)C(=O)N[C@@H](Cc2ccc(O)cc2)C(=O)N[C@H](Cc2c[nH]c3ccccc23)C(=O)N[C@@H](CCCCN)C(=O)N[C@H]([C@@H](C)O)C(=O)N1)C(=O)O (stereo not given in full) |
| 0.4 nM | – | C[C@@H](O)[C@@H](CO)NC(=O)[C@H]1CSSC[C@H](NC(=O)[C@H](N)Cc2ccccc2)C(=O)N[C@@H](Cc2ccc(O)cc2)C(=O)N[C@H](Cc2c[nH]c3ccccc23)C(=O)N[C@@H](CCCCN)C(=O)N[C@H]([C@@H](C)O)C(=O)N1 |
| > 1000 nM | – | C[C@@H](O)[C@H](NC(=O)[C@H]1CSSC[C@H](NC(=O)[C@@H](Cc2ccccc2)NC(=O)CC/N=C(\S)Nc2ccc3c(c2)C(=O)OC32c3ccc(O)cc3Oc3cc(O)ccc32)C(=O)N[C@@H](Cc2ccc(O)cc2)C(=O)N[C@H](Cc2c[nH]c3ccccc23)C(=O)N[C@@H](CCCCN)C(=O)N[C@H]([C@@H](C)O)C(=O)N1)C(=O)O |
| 10.3 nM | – | C[C@@H](O)[C@H](NC(=O)[C@H]1CSSC[C@H](NC(=O)[C@@H](Cc2ccccc2)NC(=O)C(CCCC/N=C(/S)Nc2ccc3c(c2)C(=O)OC32c3ccc(O)cc3Oc3cc(O)ccc32)NC(=O)CN2CCN(CC(=O)O)CCN(CC(=O)O)CCN(CC(=O)O)CC2)C(=O)N[C@@H](Cc2ccc(O)cc2)C(=O)N[C@H](Cc2c[nH]c3ccccc23)C(=O)N[C@@H](CCCCN)C(=O)N[C@H]([C@@H](C)O)C(=O)N1)C(=O)O (stereo not given in full) |
| 285.2 nM | – | C[C@@H](O)[C@H](NC(=O)[C@H]1CSSC[C@H](NC(=O)[C@@H](Cc2ccccc2)NC(=O)CNC(=O)[C@H](CO)NC(=O)CNC(=S)Nc2ccc3c(c2)C(=O)OC32c3ccc(O)cc3Oc3cc(O)ccc32)C(=O)N[C@@H](Cc2ccc(O)cc2)C(=O)N[C@H](Cc2c[nH]c3ccccc23)C(=O)N[C@@H](CCCCN)C(=O)N[C@H]([C@@H](C)O)C(=O)N1)C(=O)O |
| 71.3 nM | – | C[C@@H](O)[C@H](NC(=O)[C@H]1CSSC[C@H](NC(=O)[C@@H](Cc2ccccc2)NC(=O)C(CCCCNC(=O)CN(CCN(CCN(CC(=O)O)CC(=O)O)CC(=O)O)CC(=O)O)/N=C(\S)Nc2ccc3c(c2)C(=O)OC32c3ccc(O)cc3Oc3cc(O)ccc32)C(=O)N[C@@H](Cc2ccc(O)cc2)C(=O)N[C@H](Cc2c[nH]c3ccccc23)C(=O)N[C@@H](CCCCN)C(=O)N[C@H]([C@@H](C)O)C(=O)N1)C(=O)O (stereo not given in full) |
| 1.9 nM | – | C[C@@H](O)[C@H](NC(=O)[C@H]1CSSC[C@H](NC(=O)[C@@H](Cc2ccccc2)NC(=O)CN(CCN(CCN(CC(=O)O)CC(=O)O)CC(=O)O)CC(=O)O)C(=O)N[C@@H](Cc2ccc(O)cc2)C(=O)N[C@H](Cc2c[nH]c3ccccc23)C(=O)N[C@@H](CCCCN)C(=O)N[C@H]([C@@H](C)O)C(=O)N1)C(=O)O |
| 0.6 nM | – | C[C@@H](O)[C@H](NC(=O)[C@H]1CSSC[C@H](NC(=O)[C@H](N)Cc2ccccc2)C(=O)N[C@@H](Cc2ccc(O)cc2)C(=O)N[C@H](Cc2c[nH]c3ccccc23)C(=O)N[C@@H](CCCCN)C(=O)N[C@H]([C@@H](C)O)C(=O)N1)C(=O)O |

The remaining lines, values behind:

| Structure (SMILES) | IC50 [1] | IC50 [2] |
| --- | --- | --- |
| CSCC[C@H](NC(=O)[C@H](CC(C)C)NC(=O)[C@H](Cc1c[nH]cn1)NC(=O)CNC(=O)[C@@H](NC(=O)[C@H](C)NC(=O)[C@H](Cc1c[nH]c2ccccc12)NC(=O)[C@H](CCC(N)=O)NC(=O)[C@H](CC(N)=O)NC(=O)CNC(=O)[C@H](Cc1ccc(O)cc1)NC(=O)[C@H](CCCN=C(N)N)NC(=O)[C@H](CCC(N)=O)NC(=O)[C@@H]1CCCN1C(=O)CN(CCN(CCN(CC(=O)O)CC(=O)O)CC(=O)O)CC(=O)O)C(C)C)C(N)=O | – | 4.7 nM |
| CSCC[C@H](NC(=O)[C@H](CC(C)C)NC(=O)[C@H](Cc1c[nH]cn1)NC(=O)CNC(=O)[C@@H](NC(=O)[C@H](C)NC(=O)[C@H](Cc1c[nH]c2ccccc12)NC(=O)[C@H](CCC(N)=O)NC(=O)[C@@H](N)CCCCNC(=S)Nc1ccc2c(c1)C(=O)OC21c2ccc(O)cc2Oc2cc(O)ccc21)C(C)C)C(N)=O | – | 5.7 nM |
| CSCC[C@H](NC(=O)[C@H](CC(C)C)NC(=O)[C@H](Cc1c[nH]cn1)NC(=O)CNC(=O)[C@@H](NC(=O)[C@H](C)NC(=O)[C@H](Cc1c[nH]c2ccccc12)NC(=O)[C@H](CCC(N)=O)NC(=O)CNC(=O)[C@H](CO)NC(=O)CNC(=O)[C@H](CCCCNC(=S)Nc1ccc2c(c1)C(=O)OC21c2ccc(O)cc2Oc2cc(O)ccc21)NC(=S)Nc1ccc2c(c1)C(=O)OC21c2ccc(O)cc2Oc2cc(O)ccc21)C(C)C)C(N)=O | – | 20.5 nM |
| CSCC[C@H](NC(=O)[C@H](CC(C)C)NC(=O)[C@H](Cc1c[nH]cn1)NC(=O)CNC(=O)[C@@H](NC(=O)[C@H](C)NC(=O)[C@H](Cc1c[nH]c2ccccc12)NC(=O)[C@H](CCC(N)=O)NC(=O)CNC(=O)[C@H](CO)NC(=O)CN)C(C)C)C(N)=O | – | 7.6 nM |
| CSCC[C@H](NC(=O)[C@H](CC(C)C)NC(=O)[C@H](Cc1c[nH]cn1)NC(=O)CNC(=O)[C@@H](NC(=O)[C@H](C)NC(=O)[C@H](Cc1c[nH]c2ccccc12)NC(=O)[C@H](CCC(N)=O)NC(=S)Nc1ccc2c(c1)C(=O)OC21c2ccc(O)cc2Oc2cc(O)ccc21)C(C)C)C(N)=O | – | 3.2 nM |
| CSCC[C@H](NC(=O)[C@H](CC(C)C)NC(=O)[C@H](Cc1c[nH]cn1)NC(=O)CNC(=O)[C@@H](NC(=O)[C@H](C)NC(=O)[C@H](Cc1c[nH]c2ccccc12)NC(=O)[C@H](CCC(N)=O)NC(=O)[C@H](CCCCNC(=S)Nc1ccc2c(c1)C(=O)OC21c2ccc(O)cc2Oc2cc(O)ccc21)NC(=O)CN(CCN(CCN(CC(=O)O)CC(=O)O)CC(=O)O)CC(=O)O)C(C)C)C(N)=O | – | 276 nM |
| CSCC[C@H](NC(=O)[C@H](CC(C)C)NC(=O)[C@H](Cc1c[nH]cn1)NC(=O)CNC(=O)[C@@H](NC(=O)[C@H](C)NC(=O)[C@H](Cc1c[nH]c2ccccc12)NC(=O)[C@H](CCC(N)=O)NC(=O)[C@H](CCCCN)NC(=O)CN(CCN(CCN(CC(=O)O)CC(=O)O)CC(=O)O)CC(=O)O)C(C)C)C(N)=O | – | 410 nM |
| CSCC[C@H](NC(=O)[C@H](CC(C)C)NC(=O)[C@H](Cc1c[nH]cn1)NC(=O)CNC(=O)[C@@H](NC(=O)[C@H](C)NC(=O)[C@H](Cc1c[nH]c2ccccc12)NC(=O)[C@H](CCC(N)=O)NC(=O)CNC(=O)[C@H](CO)NC(=O)CNC(=O)[C@@H](N)CCCCNC(=S)Nc1ccc2c(c1)C(=O)OC21c2ccc(O)cc2Oc2cc(O)ccc21)C(C)C)C(N)=O | – | 9.6 nM |
| CSCC[C@H](NC(=O)[C@H](CC(C)C)NC(=O)[C@H](Cc1c[nH]cn1)NC(=O)CNC(=O)[C@@H](NC(=O)[C@H](C)NC(=O)[C@H](Cc1c[nH]c2ccccc12)NC(=O)[C@H](CCC(N)=O)NC(=O)CNC(=O)[C@H](CO)NC(=O)CNC(=O)[C@@H](N)CCCCN)C(C)C)C(N)=O | – | 4.8 nM |
